{"source": "ChEMBL document CHEMBL1134294", "about": "“A prodrug form of a Plasmodium falciparum glutathione reductase inhibitor conjugated with a 4-anilinoquinoline” (J Med Chem, 2001)", "key": {"[1]": {"tested_on": "Plasmodium falciparum", "experiment": "Effective dose against chloroquine-resistant Plasmodium falciparum FcB1R", "type": "functional", "in_short": "(§1)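 Asynchronous cultures in human erythrocytes (0.5% parasitemia, 1% hematocrit) received serially diluted drug, DMSO ≤0.1%. After 24 h at 37 °C, 0.5 μCi [3H]hypoxanthine was added and incubation continued another 24 h. Growth inhibition was taken versus drug-free control, ED50 read from the concentration–response curve, and reported as mean of ≥3 independent experiments.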"}, "[2]": {"experiment": "Susceptibility of compound to hydrolysis at 37 degrees C at pH 5.0 acetate medium", "type": "ADME", "in_short": "(§2)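 Prodrug (100 μM final, from 1 mM stock in 10% aqueous DMSO) is incubated at 37 °C in pH 7.4 phosphate buffer (150 mM NaCl, 4 mM NaH₂PO₄, 25 mM NaHCO₃) or pH 5.0 acetate (150 mM NaCl, 10 mM NaOAc). Half-life of ester disappearance is found by HPLC as the mean of two determinations.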"}, "[3]": {"target": "T1, Glutathione reductase, mitochondrial (Homo sapiens) (UniProt P00390)", "T1 sequence (whole entry)": "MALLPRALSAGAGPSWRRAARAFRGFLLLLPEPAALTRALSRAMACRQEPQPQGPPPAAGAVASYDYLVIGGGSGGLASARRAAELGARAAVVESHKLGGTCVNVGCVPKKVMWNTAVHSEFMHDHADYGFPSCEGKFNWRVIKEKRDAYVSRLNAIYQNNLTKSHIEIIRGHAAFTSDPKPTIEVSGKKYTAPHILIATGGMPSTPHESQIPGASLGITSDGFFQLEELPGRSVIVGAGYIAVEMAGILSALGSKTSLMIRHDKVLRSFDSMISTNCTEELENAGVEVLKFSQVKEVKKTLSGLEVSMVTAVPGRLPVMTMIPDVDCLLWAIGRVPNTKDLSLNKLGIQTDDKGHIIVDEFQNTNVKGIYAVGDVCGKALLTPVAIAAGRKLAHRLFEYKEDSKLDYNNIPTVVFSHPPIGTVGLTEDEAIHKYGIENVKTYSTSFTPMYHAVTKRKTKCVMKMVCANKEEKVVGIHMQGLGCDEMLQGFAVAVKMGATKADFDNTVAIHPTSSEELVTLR", "experiment": "In vitro inhibition of human Glutathione Reductase; Not active", "in_short": "(§3)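 Recombinant purified GR (about 5 mU/ml) with 100 μM NADPH in 47 mM potassium phosphate, 200 mM KCl, 1 mM EDTA, pH 6.9, at 25 °C. Enzyme, NADPH and inhibitor are premixed and the reaction is started with 100 μM GSSG. NADPH loss is read at 340 nm. IC50 is taken from increasing inhibitor concentrations in 1% final DMSO, run in duplicate.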"}, "[4]": {"target": "Glutathione reductase (Plasmodium falciparum 3D7) (UniProt O15770)", "sequence (O15770 whole entry)": "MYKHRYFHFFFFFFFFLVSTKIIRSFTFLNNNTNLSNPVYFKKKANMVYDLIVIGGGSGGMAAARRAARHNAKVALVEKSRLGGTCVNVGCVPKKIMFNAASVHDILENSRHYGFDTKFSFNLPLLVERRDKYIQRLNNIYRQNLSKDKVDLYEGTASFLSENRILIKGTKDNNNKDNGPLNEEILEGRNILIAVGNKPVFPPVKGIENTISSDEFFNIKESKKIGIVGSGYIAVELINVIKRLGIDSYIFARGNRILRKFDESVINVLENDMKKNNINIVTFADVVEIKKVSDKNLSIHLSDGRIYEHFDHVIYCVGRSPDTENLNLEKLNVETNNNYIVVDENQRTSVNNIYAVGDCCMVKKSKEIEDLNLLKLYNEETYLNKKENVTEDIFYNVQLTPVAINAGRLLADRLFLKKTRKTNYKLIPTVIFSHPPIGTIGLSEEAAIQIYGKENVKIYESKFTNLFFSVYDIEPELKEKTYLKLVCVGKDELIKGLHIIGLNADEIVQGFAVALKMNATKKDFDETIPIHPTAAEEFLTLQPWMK", "experiment": "In vitro inhibition of Plasmodium falciparum Glutathione Reductase; Not active", "details": "Plasmodium falciparum FcB1", "in_short": "as §3"}, "[5]": {"experiment": "Susceptibility of compound to hydrolysis at 37 degrees C at pH 7.4 phosphate buffer", "type": "ADME", "in_short": "as §2"}, "[6]": {"tested_on": "Plasmodium falciparum", "experiment": "In vitro efficacy for chloroquine-sensitive Plasmodium falciparum D6", "details": "read-out: ED50 (the source's name)"}, "[7]": {"tested_on": "Plasmodium falciparum", "experiment": "In vitro efficacy for chloroquine-resistant Plasmodium falciparum W2", "type": "functional", "details": "read-out: ED50 (the source's name)", "in_short": "as §1"}, "[8]": {"tested_on": "Plasmodium falciparum", "experiment": "In vitro efficacy for chloroquine-resistant Plasmodium falciparum FcB1", "type": "functional", "details": "read-out: ED50 (the source's name)", "in_short": "as §1"}, "[9]": {"tested_on": "Plasmodium falciparum", "experiment": "In vitro efficacy for chloroquine-resistant Plasmodium falciparum K1", "type": "functional", "details": "read-out: ED50 (the source's name)", "in_short": "as §1"}, "[10]": {"tested_on": "Plasmodium falciparum", "experiment": "In vitro efficacy for chloroquine-sensitive Plasmodium falciparum Thai", "details": "read-out: ED50 (the source's name)"}, "[11]": {"tested_on": "Plasmodium falciparum", "experiment": "In vitro efficacy for chloroquine-sensitive Plasmodium falciparum F32", "details": "read-out: ED50 (the source's name)"}, "[12]": {"target": "Glutathione reductase (Plasmodium falciparum 3D7) (UniProt O15770)", "experiment": "Competitive inhibition of Plasmodium falciparum Glutathione Reductase", "details": "Plasmodium falciparum FcB1"}, "[13]": {"target": "Glutathione reductase (Plasmodium falciparum 3D7, UniProt O15770)", "sequence (O15770 whole entry)": "as above", "experiment": "In vitro inhibition of Plasmodium falciparum Glutathione Reductase", "parameters": "species or system FcB1", "in_short": "as §3"}, "[14]": {"target": "T2, Glutathione reductase, mitochondrial (Homo sapiens, UniProt P00390)", "T2 sequence (P00390 whole entry)": "T1 sequence (whole entry)", "experiment": "In vitro inhibition of human Glutathione Reductase", "in_short": "as §3"}, "[15]": {"target": "T1, Glutathione reductase, mitochondrial (Homo sapiens)", "experiment": "Competitive inhibition of human Glutathione Reductase"}, "[16]": {"details": "read-out: ED50 (the source's name)"}}, "note": "pEC50, pIC50: −log10 of the molar value. Calls of active or inactive are those of the source. No cut-off for these calls is given here."}
{"smiles": "CC1=C(CCCCCC(=O)OCOC(=O)C(C)(C)C)C(=O)c2ccccc2C1=O", "values": [{"measurement": "pEC50", "setting": "[1]; [16]", "value": 4.62}, {"measurement": "half-life", "setting": "[2]", "value": 1, "unit": "h"}, {"measurement": "NA", "setting": "[3]", "value": "inactive"}, {"measurement": "NA", "setting": "[4]", "value": "inactive"}, {"measurement": "half-life", "setting": "[5]", "value": 2, "unit": "h"}]}
{"smiles": "CCCC(=O)OCOC(=O)CCCCCC1=C(C)C(=O)c2ccccc2C1=O", "values": [{"measurement": "pEC50", "setting": "[1]; [16]", "value": 4.65}, {"measurement": "half-life", "setting": "[2]", "value": 0.5, "unit": "h"}, {"measurement": "NA", "setting": "[3]", "value": "inactive"}, {"measurement": "NA", "setting": "[4]", "value": "inactive"}, {"measurement": "half-life", "setting": "[5]", "value": 1, "unit": "h"}]}
{"smiles": "O=C(CN1CCCCC1)Nc1cc(COC(=O)CCCCCc2ccccc2)cc(Nc2ccnc3cc(Cl)ccc23)c1", "values": [{"measurement": "pEC50", "setting": "[1]; read-out: ED50", "value": 6.43}]}
{"smiles": "CC1=C(CCCCCC(=O)OCc2cc(NC(=O)CN3CCCCC3)cc(Nc3ccnc4cc(Cl)ccc34)c2)C(=O)c2c(O)cccc2C1=O", "values": [{"measurement": "pEC50", "setting": "[1]; read-out: ED50", "value": 7.25}]}
{"smiles": "CC1=C(CCCCCNC(=O)OCc2cc(NC(=O)CN3CCCCC3)cc(Nc3ccnc4cc(Cl)ccc34)c2)C(=O)c2ccccc2C1=O", "values": [{"measurement": "pEC50", "setting": "[1]; read-out: ED50", "value": 6.84}]}
{"smiles": "CCN(CC)CCCC(C)Nc1ccnc2cc(Cl)ccc12", "note": "(stereo not given) [CHLOROQUINE]", "values": [{"measurement": "pEC50", "setting": "[6]", "value": 7.27}, {"measurement": "pEC50", "setting": "[7]", "value": 6.76}, {"measurement": "pEC50", "setting": "[8]", "value": 6.90}, {"measurement": "pEC50", "setting": "[9]", "value": 6.74}, {"measurement": "pEC50", "setting": "[10]", "value": 7.84}, {"measurement": "pEC50", "setting": "[11]", "value": 7.72}]}
{"smiles": "CC1=C(CCCCC(=O)OCc2cc(NC(=O)CN3CCCCC3)cc(Nc3ccnc4cc(Cl)ccc34)c2)C(=O)c2ccccc2C1=O", "values": [{"measurement": "pEC50", "setting": "[1]; [16]", "value": 4.33}]}
{"smiles": "CC1=C(CCCCC(=O)O)C(=O)c2c(O)cccc2C1=O", "values": [{"measurement": "Ki.c", "setting": "[12]", "value": 2400, "unit": "nM"}, {"measurement": "pIC50", "setting": "[13]", "value": 5.60}, {"measurement": "pIC50", "setting": "[14]", "value": 6.00}, {"measurement": "pEC50", "setting": "[1]; [16]", "value": 5.11}, {"measurement": "Ki.c", "setting": "[15]", "value": 1100, "unit": "nM"}]}
